Source: PubChem BioAssay AID623899 (Broad Institute, 2012)
Where “and” joins values, the source holds several entries; their conditions need not be identical. Equal entries are not always repeated. Calls of active or inactive are those of the source.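 The calls were made as follows: active = falling signal with AC50 at or below twice the highest valid dose tested for that sample; inconclusive = flat curve at 30 to 70% inhibition, or unreliable fit; inactive = the rest.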

System: C. albicans CaCi-2 growth, Alamar Blue fluorescence, 48 h
Assay: C. albicans growth inhibitors tested alone, no fluconazole – CaCi-2 strain, dry powder, plate reader, set 2, dose response (AID 623899)
Conditions: not given
In short: (§1)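 Test system – fluconazole-resistant C. albicans strain CaCi-2 · Input – inoculum OD600 0.00015 · Medium – MOPS-buffered RPMI 1640 defined medium with uridine, glucose, Pen/Strep · Doses – pinned compound, dose-response series · Incubation – compound exposure 48 h, 37 °C, humidified, static, then dye 2 h · Detection – Alamar Blue fluorescence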

| SMILES | AC50 |
| --- | --- |
| CCCOC(=O)N1C(=O)C2(CCCCC2)N(c2ccc(C)cc2)C1=S | 5900 nM |
| CCOC(=O)N1C(=O)C2(CCCCC2)N(c2ccc(Cl)cc2)C1=S | < 100 nM |
| CCOC(=O)N1C(=O)C2(CCCC2)N(c2ccc(C)cc2)C1=S | 9790 nM |
| CCOC(=O)N1C(=O)C2(CCCCC2)N(c2ccc(F)cc2)C1=S | < 100 nM |
| CCOC(=O)N1C(=O)C2(CCCCC2)N(Cc2ccccc2)C1=S | 3760 nM |
| CCOC(=O)N1C(=O)C2(CCOCC2)N(c2ccc(C)cc2)C1=S | 20600 nM |
| CCOC(=O)N1C(=O)C2(CCCCC2)N(c2ccccc2C)C1=S | 1200 nM |
| CCOC(=O)N1C(=O)C2(CCCCC2)N(c2ccc(C)cc2)C1=S | 359 nM and 303 nM |
| CC1/C=C/C=C\C=C\C=C\C=C\C=C\C=C\C(O[C@H]2OC(C)C(O)C(N)C2O)CC2OC(O)(CC(O)CC(O)C(O)CCC(O)CC(O)CC(=O)OC(C)C(C)C1O)CC(O)C2C(=O)O (stereo partly specified) | < 10 nM |
| CCOC(=O)N1C(=O)C2(CCCCC2)N(c2ccc(C#N)cc2)C1=S | < 100 nM |
| CCOC(=O)N1C(=O)C2(CCCCC2)N(c2ccc(CC)cc2)C1=S | 1900 nM |
| CCCc1ccc(N2C(=S)N(C(=O)OCC)C(=O)C23CCCCC3)cc1 | 6910 nM |
| CCOC(=O)N1C(=O)C2(CCCCC2)N(c2cccc(C)c2)C1=S | 189 nM |
| CCOC(=O)N1C(=O)C2(CCCCC2)N(c2ccc(OC)cc2)C1=S | 1780 nM |
| CCCCN1C(=O)C2(CCCCC2)N(c2ccc(C)cc2)C1=S | > 52000 nM (inactive) |
| O=C1NC(=S)N(c2ccccc2)C12CCCCC2 | > 52000 nM (inactive) |
| Cc1ccc(N2C(=S)NC(=O)C23CCCCC3)cc1 | > 52000 nM (inactive) |
| CCOC(=O)N1C(=O)C2(CCCCC2)N(c2ccccc2)C1=S | 148 nM |
| COC(=O)N1C(=O)C2(CCCCC2)N(c2ccc(C)cc2)C1=S | 1890 nM |
| CCOC(=O)N1C(=O)C2(CCCCC2)N(c2ccc(C(F)(F)F)cc2)C1=S | 841 nM |
| Cc1ccc(N2C(=S)N(C(=O)OC(C)C)C(=O)C23CCCCC3)cc1 | 8740 nM |
| CCCCN1C(=O)N(c2ccc(C)cc2)C2(CCCCC2)C1=S | > 52000 nM (inactive) |

System: not listed separately
Assay: as above
Conditions: C. albicans CaCi-2 growth, Alamar Blue fluorescence, 48 h; at 26 µM (top of the series)
In short: as §1

| SMILES | activity change, negative = inhibition |
| --- | --- |
| CCOC(=O)N1C(=O)C2(CCCCC2)N(c2ccc(C(C)C)cc2)C1=S | -19.6% (inactive) |
| CCOC(=O)N1C(=O)C2(CCC2)N(c2ccc(C)cc2)C1=S | 18% (inactive) |
| Cc1ccc(N2C(=S)NC(=O)C23CCOCC3)cc1 | -17.4% (inactive) |
| Cc1ccc(N2C(=S)N(S(C)(=O)=O)C(=O)C23CCCCC3)cc1 | 8.47% (inactive) |
| Cc1ccc(N2C(=O)N(C)C(=O)C23CCCCC3)cc1 | 8.26% (inactive) |
| O=C1NC(=S)N(Cc2ccccc2)C12CCCCC2 | 0.564% (inactive) |
| O=C1NC(=S)NC12CCCCC2 | 4.86% (inactive) |
| Cc1ccc(N2C(=S)NC(=O)C2(C)C)cc1 | 2.43% (inactive) |
| CCOC(=O)N1C(=O)C2(CCCCC2)NC1=S | 0.477% (inactive) |
| CCOC(=O)N1C(=S)N(c2ccc(C)cc2)C(=O)C12CCCCC2 | 6.88% (inactive) |
| Cc1ccc(N2C(=O)C3(CCCCC3)NC2=S)cc1 | 9.21% (inactive) |
| CCOC(=O)N1C(=O)N(c2ccc(C)cc2)C2(CCCCC2)C1=O | -28.5% (inactive) |
| Cc1ccc(N2C(=S)N(C(=O)Oc3ccccc3)C(=O)C23CCCCC3)cc1 | 9.01% (inactive) |
| Cc1ccc(N2C(=S)NC(=O)C23CCC3)cc1 | -14.6% (inactive) |
| Cc1ccc(N2CC(=O)NC2=O)cc1 | -7.46% (inactive) |
| CCOC(=O)N1C(=S)N(c2ccc(C)cc2)C2(CCCCC2)C1=NCc1ccccc1 | 3.84% (inactive) |
| CCCC(=O)N1C(=O)C2(CCCCC2)N(c2ccc(C)cc2)C1=S | 15.2% (inactive) |
| CCOC(=O)N1C(=O)C(C)(C)N(c2ccc(C)cc2)C1=S | 17.8% (inactive) |
| O=C1NC(=S)N(c2ccc(F)cc2)C12CCCCC2 | -13.4% (inactive) |
| Cc1ccc(N2CC(=O)NC2=S)cc1 | -6.22% (inactive) |
| CCOC(=O)N1C(=S)NC(=O)C12CCCCC2 | 6.84% (inactive) |
| Cc1ccc(N2C(=S)NC(=O)C23CCCC3)cc1 | 7.79% (inactive) |
| CCCCN1C(=O)N(c2ccc(C)cc2)C2(CCCCC2)C1=O | 9.77% (inactive) |
| CC(C)N1C(=S)NC(=O)C12CCCCC2 | -4.41% (inactive) |
| Cc1ccc(N2C(=O)NC(=O)C23CCCCC3)cc1 | 14.7% (inactive) |
| Cc1ccc(N2C(=S)N(C(=O)OCc3ccccc3)C(=O)C23CCCCC3)cc1 | 1.35% (inactive) |
| Cc1ccc(N2C(=O)C(=O)NC2=S)cc1 | 9.23% (inactive) |
| Cc1ccc(N2C(=S)N(C)C(=O)C23CCCCC3)cc1 | -8.14% (inactive) and -15.3% (inactive) |
| CCOC(=O)N1C(=O)C2(CCCCC2)N(C(C)C)C1=S | -20% (inactive) |
